# Sampled rows, rich in hits. Any-hit rate of the full collection: about 2.2%.
# RanGTP-Imp inh – disruptors of Ran-importin-beta complex formation – biochemical, FRET, CFP-Ran, YFP-importin-beta, homogeneous, primary screen; inhibition, % (concentration not given with the values); hit rate 1.1% among 300,000; cell-free CFP-Ran/YFP-importin-beta FRET ratio;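 active = more than half of the replicate wells show a fall in the fluorescence ratio signal beyond about 16%, limit read from the data, passing the limit was not always enough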
# Runt-SMMHC FRET – Runt domain-CBFb-SMMHC interaction inhibition; Q01196+Q13951; Cerulean-Runt/Venus-CBFb-SMMHC FRET ratio 530/480, 1 h; inhibition, % at 20 µM; hit rate 0.74% among 220,000;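 active = mean inhibition across duplicate retests at 20 µM reaching about 50%, limit read from the data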;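 note: inhibitors lower the FRET ratio by blocking Runt binding to CBFb-SMMHC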
# Runt-CBFb FRET – inhibitors of human RUNX1 Runt domain binding to CBFb. Cerulean-Runt/Venus-CBFb FRET ratio 530/480, 1 h. hit rate 0.46% among 220,000. inhibition, % at 20 µM;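 active = inhibition over about 50% at 20 µM in the single-dose screen, limit read from the data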
#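 test system = Cerulean-tagged RUNX1 Runt domain (FRET donor) fusion protein | reagent = Venus-CBFb binding partner, 100 nM | incubation = protein complex preformed 1 h, compound exposure 1 h, room temperature, dark | detection = FRET fluorescence | read-out basis = loss of energy transfer signal | controls = 5 µM unlabeled CBFb as full-inhibition high control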
# 14-3-3 Bad PPI – disrupts binding of bovine 14-3-3 zeta to phospho-Bad peptide; inhibition, % at 21.7 µM; hit rate 0.71% among 220,000; P63103; TR-FRET 14-3-3zeta/Dy647-pBad peptide displacement, 1 h;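 active = inhibition above about 70%, limit read from the data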
# Target sequence (P63103 whole entry, looked up): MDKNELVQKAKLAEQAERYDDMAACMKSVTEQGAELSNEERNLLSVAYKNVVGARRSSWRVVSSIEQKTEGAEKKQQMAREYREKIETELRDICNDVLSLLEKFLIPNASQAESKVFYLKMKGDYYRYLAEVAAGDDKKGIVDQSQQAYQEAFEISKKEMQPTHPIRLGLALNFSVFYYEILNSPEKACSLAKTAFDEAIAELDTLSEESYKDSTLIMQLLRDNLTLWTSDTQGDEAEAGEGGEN
# Tb hexokinase – blocks Trypanosoma brucei hexokinase 1 activity; inhibition, % at 10 µM; AID 1430; recombinant TbHK1, G6PDH-coupled NADH A340; hit rate 0.11% among 220,000;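 active = inhibition of 50% or more in the single-dose primary screen; inactive = inhibition below 50%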
# Hck-Nef inh – blocks Nef-activated human Hck kinase | P08631 | Recombinant Hck-YEEI plus Nef, Z-Lyte FRET kinase assay | inhibition, % at 20 µM | hit rate 0.68% among 220,000;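 active = Hck-Nef kinase inhibition above about 50%, limit read from the data; inactive = inhibition below that limit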
# YIC FRET counter – counter-screen for RanGTP-importin-beta inhibitors: YIC FRET probe; hit rate 40% among 1,000; Purified YIC probe, intramolecular FRET ratio YFP/CFP; IC50, µM; shares compounds with RanGTP-Imp inh;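 active = fitted half-maximal inhibitory concentration no more than tenfold above the top dose tested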
# A number is an active result; – = inactive; ? = inconclusive; · = not tested or not shown.
SMILES,RanGTP-Imp inh,Runt-SMMHC FRET,Runt-CBFb FRET,14-3-3 Bad PPI,Tb hexokinase,Hck-Nef inh,YIC FRET counter
CC(C)C1Cc2c(sc(NC(=S)NC(=O)c3ccccc3)c2C#N)CO1 (stereo not given),?,–,–,–,–,–,·
CCOC(=O)c1c(NC(=O)CSc2nnc3c(n2)[nH]c2ccccc23)sc2c1CCN(C)C2,24,·,·,·,–,–,–
COC(=O)c1ccc2nc(NC(=O)C(C)(C)C)sc2c1,20,–,–,–,–,–,–
CCc1nc(NCc2ccccc2)c(C#N)c2c1CCCC2,–,–,–,–,–,–,·
COc1ccccc1N=C(C)C1=C(O)CC(c2ccccc2)CC1=O (stereo not given),20,–,–,–,–,–,–
CCOC(=O)C1(CCc2ccccc2)CCN(Cc2ccccn2)CC1,16.9,–,–,–,–,–,–
COCCCn1c(C(=O)N2CCOCC2)cc2c(=O)n3cccc(C)c3nc21,–,·,·,·,·,·,·
COC(=O)C1=C(C(=O)OC)[C@@H]2N(C)c3ccccc3[C@@]23C[C@@H](CO)N(C(=O)NCCBr)C3=N1,–,–,–,–,–,–,·
CC(NCc1cccs1)C(=O)NC1CCCCC1 (stereo not given),17,–,–,–,–,–,–
O=C(CN1C2CCCC1CC(NC(=O)c1ccco1)C2)Nc1ccccc1C(F)(F)F (stereo not given),17,–,–,–,–,–,–
O=C(c1ccc(Br)cc1)c1coc2ccc(O)cc12,–,·,·,·,·,·,·
N#Cc1c(N)n(-c2ccc(N)cc2)c2nc3ccccc3nc12,–,–,–,–,–,–,·
Cc1noc(C)c1NC(=O)Nc1ccc2c(c1)C(=O)N([C@H](C)CO)C[C@@H](C)[C@@H](CN(C)C(=O)Nc1c(C)noc1C)OCCCC[C@@H](C)O2,·,·,·,·,·,·,–
C/C(N)=C(/C#N)C(=O)COc1ncnc2ccccc12,22,·,·,–,–,–,–
C[C@@H]1CCCCO[C@@H](CN(C)C(=O)CCC(F)(F)F)[C@@H](C)CN([C@@H](C)CO)C(=O)c2cc(NC(=O)CCC(F)(F)F)ccc2O1,·,·,·,·,·,·,–
OCC1(Cc2cccc(Cl)c2)CCCN(Cc2ccc3cc(F)ccc3n2)C1 (stereo not given),24,–,–,–,–,–,–
CCCn1nc(NC(=O)c2ccncc2)c2cc3ccccc3nc21,–,–,–,·,–,–,·
Fc1ccc(N/N=C/C=C/c2ccccc2)c(F)c1,20,–,–,–,–,–,–
N#Cc1ccc(/C=C(\C(=O)C(=O)O)c2ccc3ccccc3n2)cc1,20,64,–,–,–,–,12
CCOC(=O)C1=C(C)NC2=C(C(=O)C(C(=O)OCC)C(c3cccc(OC)c3)C2)C1c1ccccn1 (stereo not given),26,89,–,–,–,–,21
CS(=O)(=O)c1cnc(-c2cccnc2)nc1N,–,–,–,–,–,–,·
OCCNc1nc(-c2ccccc2)nc2ccccc12,17.5,–,–,–,–,–,–
O=C(C1CCCCC1)N1CC(=O)N2CCc3ccccc3C2C1 (stereo not given),20.6,–,–,–,–,–,–
O=C(COc1ccc([N+](=O)[O-])cc1)NNC(=O)Nc1ccccc1F,–,·,·,·,·,·,·
CC(=O)N1CCN(S(=O)(=O)c2ccc(C)cc2)C1C (stereo not given),–,·,·,·,·,·,·
SMILES,RanGTP-Imp inh,Runt-SMMHC FRET,Runt-CBFb FRET,14-3-3 Bad PPI,Tb hexokinase,Hck-Nef inh,YIC FRET counter
COc1ccc(Oc2nc3c(C)cccn3c(=O)c2/C=C(\C#N)C(N)=O)cc1,22,82,–,–,–,–,6
Cc1c(/C=N\NC(=O)c2ccc([N+](=O)[O-])cc2)cnn1C,–,–,–,–,–,–,·
CN(C)S(=O)(=O)c1ccc(NC(=O)CN2CCN(C(c3ccccc3)c3ccccc3)CC2)cc1,–,–,–,–,–,–,·
COc1cccc(/C=N/NC(=O)c2cccc3ccccc23)c1OC,–,·,·,·,·,·,·
O=C(/C=C/c1ccc([N+](=O)[O-])cc1)c1cccs1,–,–,–,–,–,–,·
Cc1cnc(=O)[nH]c1SCC(=O)c1ccc(F)cc1,16,·,·,·,·,·,–
Cc1cccc(OCCC(=O)Nc2ccc(F)c(Cl)c2)c1,–,–,–,–,–,–,·

# From PubChem BioAssay
